11 compounds from ChEMBL document CHEMBL3400092 (2015) can be followed below.

Active and inactive are the calls of the source. No cut-off for these calls is given here.

One experiment concerns CL1-5. The experiment can be described thus: Reduction in total wild type EGFR levels in gefinitib-insensitive and 24 hrs serum starved human CL1-5 cells at 10 uM pre-incubated for 1 hr before EGF stimulation for 30 mins by Western blot method. Format: functional. An outline of the steps: (§1)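 Cells in RPMI-1640 with 10% FBS were plated at 1×10^6 per 10-cm dish, cultured overnight, then kept serum-free for 24 h. They were pre-treated with 10 μM compound for 1 h, serum-free, then stimulated with EGF 20 ng/mL (20 min in methods, 30 min in legend). Whole-cell lysates, 40 μg/lane, were run on 10% SDS-PAGE, blotted to PVDF, probed for pan-EGFR and pEGFR (Tyr1068), and detected by ECL.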

A further experiment relates to NCI-H1975. Nature of the experiment: Reduction in total EGFR L858R and T790M mutant levels in gefinitib-resistant and 24 hrs serum starved human NCI-H1975 cells at 10 uM pre-incubated for 1 hr before EGF stimulation for 30 mins by Western blot method. In kind it is functional, cell-based. An outline of the steps:
as §1
A general note: A western blot detects proteins with antibodies after separation by electrophoresis.

In a further experiment the test system is IEC-18. Nature of the experiment: (§2) Cytoprotective activity against 40 uM gefitinib-induced cytotoxicity in rat IEC-18 cells assessed as restoration of cell viability at 5 uM incubated for 24 hrs by MTT assay. In kind it is functional. The method, boiled down: (§3)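 IEC-18 rat intestinal epithelial cells, kept in DMEM with 10% FBS, were seeded at 5×10^3 cells/well and co-treated with compound and gefitinib for 24 h. Stocks were in DMSO, with final DMSO below 0.1%. MTT (0.5 mg/mL) was added for 1.5 h, then DMSO, and absorbance was read at 570 nm. Viability was expressed as proliferative index (%) relative to untreated cells (100%). Triplicate; Student t-test.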
(Formazan colour is commonly taken as a measure of viable cells.)

Experiment [1] deals with Epidermal growth factor receptor (Homo sapiens) (UniProt P00533). The following applies: CL1-5, at 10 µM.
Chain of Epidermal growth factor receptor (Homo sapiens) (P00533 whole entry): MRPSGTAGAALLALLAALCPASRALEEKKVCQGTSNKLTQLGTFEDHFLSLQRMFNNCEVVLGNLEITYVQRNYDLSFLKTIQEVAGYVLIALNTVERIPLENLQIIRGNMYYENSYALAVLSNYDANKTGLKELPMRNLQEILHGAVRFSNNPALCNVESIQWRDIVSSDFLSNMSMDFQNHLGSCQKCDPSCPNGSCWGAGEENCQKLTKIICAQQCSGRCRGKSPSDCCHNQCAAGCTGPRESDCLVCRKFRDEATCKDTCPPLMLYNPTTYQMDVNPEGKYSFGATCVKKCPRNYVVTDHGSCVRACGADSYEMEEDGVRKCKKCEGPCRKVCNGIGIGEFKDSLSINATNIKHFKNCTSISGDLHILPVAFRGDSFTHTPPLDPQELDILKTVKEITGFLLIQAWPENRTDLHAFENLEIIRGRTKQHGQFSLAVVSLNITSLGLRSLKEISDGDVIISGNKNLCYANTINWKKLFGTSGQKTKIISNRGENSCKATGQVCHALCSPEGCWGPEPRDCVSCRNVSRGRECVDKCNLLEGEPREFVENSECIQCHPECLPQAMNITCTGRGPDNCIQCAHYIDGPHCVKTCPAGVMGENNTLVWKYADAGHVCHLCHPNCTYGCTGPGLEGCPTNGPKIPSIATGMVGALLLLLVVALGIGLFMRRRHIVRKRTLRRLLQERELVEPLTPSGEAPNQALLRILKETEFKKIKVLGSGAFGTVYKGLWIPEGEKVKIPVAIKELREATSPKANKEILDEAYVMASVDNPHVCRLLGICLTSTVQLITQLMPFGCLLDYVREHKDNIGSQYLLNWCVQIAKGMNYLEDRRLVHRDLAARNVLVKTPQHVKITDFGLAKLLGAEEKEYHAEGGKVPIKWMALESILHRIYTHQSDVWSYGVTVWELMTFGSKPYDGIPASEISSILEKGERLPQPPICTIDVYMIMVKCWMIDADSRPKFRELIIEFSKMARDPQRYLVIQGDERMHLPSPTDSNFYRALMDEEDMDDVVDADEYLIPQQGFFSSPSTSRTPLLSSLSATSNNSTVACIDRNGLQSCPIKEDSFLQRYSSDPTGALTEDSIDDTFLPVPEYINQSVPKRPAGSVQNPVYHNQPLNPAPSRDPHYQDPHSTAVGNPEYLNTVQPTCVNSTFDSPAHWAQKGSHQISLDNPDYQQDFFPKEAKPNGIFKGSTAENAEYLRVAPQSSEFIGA
The subject of experiment [2] is Epidermal growth factor receptor (Homo sapiens), P00533 [L858R,T790M]. Particulars: NCI-H1975, at 10 µM.
Experiment [3] can be described thus: as §2. Format: functional. An outline of the steps:
as §3

Chain of Epidermal growth factor receptor (Homo sapiens), P00533 [L858R,T790M] (P00533 whole entry T790M/L858R, looked up): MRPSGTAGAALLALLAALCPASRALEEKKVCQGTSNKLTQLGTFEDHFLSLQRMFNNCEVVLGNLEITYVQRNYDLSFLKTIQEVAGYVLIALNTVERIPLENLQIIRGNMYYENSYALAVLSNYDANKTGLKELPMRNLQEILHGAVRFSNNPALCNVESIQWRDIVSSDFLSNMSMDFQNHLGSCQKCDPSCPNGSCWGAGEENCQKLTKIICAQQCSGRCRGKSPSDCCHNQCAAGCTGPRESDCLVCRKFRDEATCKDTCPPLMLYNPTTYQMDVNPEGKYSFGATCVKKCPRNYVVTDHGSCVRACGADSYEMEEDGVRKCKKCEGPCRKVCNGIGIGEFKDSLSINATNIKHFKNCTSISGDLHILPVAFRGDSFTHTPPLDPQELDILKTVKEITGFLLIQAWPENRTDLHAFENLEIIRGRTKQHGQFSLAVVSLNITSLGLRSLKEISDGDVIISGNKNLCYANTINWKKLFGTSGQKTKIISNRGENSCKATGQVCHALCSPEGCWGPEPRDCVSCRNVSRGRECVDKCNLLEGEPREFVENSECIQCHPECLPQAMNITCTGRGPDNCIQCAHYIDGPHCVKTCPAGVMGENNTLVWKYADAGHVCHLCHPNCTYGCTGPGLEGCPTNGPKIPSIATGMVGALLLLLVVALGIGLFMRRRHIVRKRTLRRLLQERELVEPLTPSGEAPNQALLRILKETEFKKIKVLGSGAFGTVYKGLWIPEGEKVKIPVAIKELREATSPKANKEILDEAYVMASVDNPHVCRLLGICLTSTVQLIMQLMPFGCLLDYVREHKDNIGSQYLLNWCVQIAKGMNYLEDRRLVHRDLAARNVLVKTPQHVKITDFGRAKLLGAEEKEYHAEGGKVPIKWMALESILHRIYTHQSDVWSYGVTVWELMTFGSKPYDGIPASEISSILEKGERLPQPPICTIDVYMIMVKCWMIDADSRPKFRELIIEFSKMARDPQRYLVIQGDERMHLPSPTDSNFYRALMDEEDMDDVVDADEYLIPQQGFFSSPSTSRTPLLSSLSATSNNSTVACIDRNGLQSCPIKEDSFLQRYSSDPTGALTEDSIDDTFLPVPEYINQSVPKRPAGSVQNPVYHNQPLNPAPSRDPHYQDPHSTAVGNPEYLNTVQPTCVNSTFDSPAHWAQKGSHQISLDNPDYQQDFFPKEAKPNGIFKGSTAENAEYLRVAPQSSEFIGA

With `COc1ccc(/C=C/C(=O)/C=C(O)/C=C/c2ccc(OC)c(OC)c2)cc1OC`, the inhibition result (in the experiment on CL1-5; with NCI-H1975; in experiment [1]; in experiment [2]) was “Active” each time. For the same compound, the outcome in the experiment with IEC-18 was Active.

As to `COc1ccc(/C=C/C(=O)/C=C(O)/C=C/c2ccc(OC)c(OC)c2)cc1O`, the inhibition result (in the experiment on CL1-5; in the experiment with NCI-H1975; in experiment [1]; in experiment [2]) was “Active” each time. The outcome in the experiment on IEC-18 was Active.

On to `COc1cc(/C=C/C(O)=C/C(=O)/C=C/c2ccc(OC)c(OC)c2)ccc1O`, for which the inhibition entry (in the experiment with CL1-5; with NCI-H1975; in experiment [1]; in experiment [2]) was “Active” throughout. The outcome in the experiment on IEC-18 was Active.

Consider `O=C(/C=C(O)/C=C/c1ccc(O)c(O)c1)/C=C/c1ccc(O)c(O)c1`, for which the inhibition entry (in the experiment on CL1-5; in experiment [1]; in experiment [2]) was “Active” throughout. Also, the inhibition entry in the experiment with NCI-H1975 is “inactive”. Moreover, in experiment [3], the Activity entry was “<=80%”.

With `COc1cc(/C=C/C(=O)CC(=O)/C=C/c2ccc(O)c(OC)c2)ccc1O`, the inhibition entry with CL1-5 and in the experiment with NCI-H1975 was “Active” throughout. The result with IEC-18 was Active.

In the case of `COc1cc(/C=C/C(=O)/C(C(C)=O)=C(O)/C=C/c2ccc(O)c(OC)c2)ccc1O`, the inhibition entry (with CL1-5; with NCI-H1975; in experiment [1]; in experiment [2]) was “Active” throughout.

Take `COc1ccc(CCC(=O)CC(O)CCc2ccc(OC)c(OC)c2)cc1OC` (configuration not stated): the inhibition entry (in the experiment on CL1-5; in the experiment with NCI-H1975; in experiment [1]; in experiment [2]) was “inactive” each time.

On to `COc1cc(/C=C/C(=O)/C=C(O)/C=C/c2cc(O)c(OC)c(OC)c2)cc(O)c1OC`, for which the inhibition result (in the experiment on CL1-5; in the experiment with NCI-H1975; in experiment [1]; in experiment [2]) was “inactive” throughout.

For the compound `CCOC(=O)CC/C(C(=O)/C=C/c1ccc(OCC(=O)OC)c(OC)c1)=C(O)\C=C\c1ccc(OCC(=O)OC)c(OC)c1`, the inhibition entry (in the experiment with CL1-5; with NCI-H1975; in experiment [1]; in experiment [2]) was “inactive” throughout.

With `CCOC(=O)CC/C(C(=O)/C=C/c1ccc(OC)c(OC)c1)=C(O)\C=C\c1ccc(O)c(OC)c1`, the inhibition result (in the experiment on CL1-5; in the experiment with NCI-H1975; in experiment [1]; in experiment [2]) was “Active” in each case.

For `CCOC(=O)CCCOc1ccc(/C=C/C(=O)/C(CCC(=O)OCC)=C(O)/C=C/c2ccc(OCCCC(=O)OCC)c(OC)c2)cc1OC`, the inhibition result (with CL1-5; with NCI-H1975; in experiment [1]; in experiment [2]) was “inactive” in each case.
